Bioassay records as filed in PubChem.
Shown are actives, neighbours in structure and some others; about 0.58% of the full set was active somewhere.
OXTR potentiator = human OXTR potentiation | P30559 | CHO-OTR cells, Fluo-8 calcium fluorescence, potentiator mode; 0% = oxytocin EC15, 100% = EC100 | activation, % at 3 µM | 320,000 tested, 0.061% active | AID 2445;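 active = activation above that plate's cutoff, the mean activation of tested compounds plus 3 SD, cut at about 6.6% in these data, passing the limit was not always enough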
Target sequence (P30559 whole entry, looked up): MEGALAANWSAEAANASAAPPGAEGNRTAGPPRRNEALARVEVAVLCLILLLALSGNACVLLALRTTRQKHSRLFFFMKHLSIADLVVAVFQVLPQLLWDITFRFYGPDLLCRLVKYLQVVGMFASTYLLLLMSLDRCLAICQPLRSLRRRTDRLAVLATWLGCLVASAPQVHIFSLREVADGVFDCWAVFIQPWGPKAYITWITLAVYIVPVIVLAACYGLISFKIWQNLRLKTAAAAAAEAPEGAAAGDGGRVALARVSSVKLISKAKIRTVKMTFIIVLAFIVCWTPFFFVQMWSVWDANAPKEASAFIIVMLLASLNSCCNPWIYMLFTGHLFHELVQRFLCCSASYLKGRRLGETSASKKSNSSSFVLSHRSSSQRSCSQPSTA
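Material: CHO-OTR cells, human receptor; compound dosing: single dose, 3.0 µM nominal final compound concentration; schedule: 6 min compound pre-incubation at room temperature, 100 s kinetic read; measured by: kinetic Fluo-8 calcium fluorescence; read-out basis: % activation vs EC15 and EC100 oxytocin; controls: EC15 oxytocin alone as 0%, 75 nM oxytocin as 100%; replicates: singlicate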
TRPN1 ag = activates the zebrafish TRPN1 channel. 220,000 tested, 0.18% active. HEK293 zebrafish TRPN1-YFP, Fluo-8 calcium fluorescence; 100% = response to 87 µM carbachol. activation, % at 3 µM. AID 1424;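 active = activation above its plate's cutoff, the mean activation of test wells on that plate plus 3 SD, cut at about 19% in these data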
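Assay system: Zebrafish TRPN1-YFP in HEK293 cells | Incubation: Dye loading 1 h at 37 °C, then 30 min room temperature | Measured by: Kinetic Fluo-8 fluorescence, ex 470-495, em 515-575 nm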
V1R ag counter = activates human V1a receptor in oxytocin agonist counter-screen; CHO-V1R cells, Fluo-8 calcium fluorescence, agonist mode; 0% DMSO, 100% 3 nM vasopressin; activation, % at 3 µM; 320,000 tested, 0.25% active;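 active = activation above the mean activation of all tested compounds plus 3 SD, per screening run, cut at about 20% in these data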;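 note: signal is peak over basal fluorescence ratio across a 100 second FLIPR read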
TRPML3 ag = human mucolipin-3 channel agonism; AID 1448; Q8TDD5; HEK293 TRPML3-YFP, Fluo-8 calcium fluorescence; 100% = the carbachol control signal; activation, % at 3 µM; 220,000 tested, 0.29% active;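 active = activation above its plate's cutoff, the mean activation of the plate's test wells plus 3 SD, cut at about 12% in these data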
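Test system: HEK293 cells stably carrying human TRPML3-YFP; Doses: single dose, 3 µM final nominal compound, 0.3% DMSO final; Schedule: dye loading 1 h 37 °C then 30 min ambient, 125 s read; Technique: Fluo-8 calcium fluorescence; Benchmarks: high control carbachol 87 µM, low control DMSO.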
OXTR agonist = agonists of human oxytocin receptor; AID 2435; activation, % at 3 µM; CHO-OTR cells, Fluo-8 calcium fluorescence; normalized: DMSO 0%, oxytocin 100%; 320,000 tested, 0.32% active;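 active = activation above the mean of all tested compounds plus 3 SD, cutoff set per screening run, cut at about 20% in these data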;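 note: peak over basal fluorescence ratio from a 100 s FLIPR kinetic read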
OXTR pot confirm = human OXTR potentiation, confirmation. shares compounds with OXTR potentiator. CHO-OTR cells, Fluo-8 calcium fluorescence; scaled from low-dose to maximal oxytocin. activation, % at 3 µM. 180 tested, under 10 active. AID 434985;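 active = mean percent activation over triplicates above a cutoff set from solvent-only control plates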;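 note: compounds tested in the presence of an EC15 dose of oxytocin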
Large screens that a line does not name were inactive (follow-up assays come after a bar, where shown).

COc1ccc(S(=O)(=O)Nc2ccc(N3CCOCC3)cc2)cc1	none (no result: TRPN1 ag, TRPML3 ag)
O=C(CNc1n[nH]c(=O)[nH]c1=O)N/N=C/c1cccnc1	none
CN(C)c1ccc(CNc2ccc3c(c2)ncn3C(C)(C)C)cc1	none (no result: TRPN1 ag, TRPML3 ag)
CCCCn1c(-c2ccoc2C)n[nH]c1=S	OXTR potentiator 10 | OXTR pot confirm inactive
Cc1nc(COC(=O)c2cc(O)c3ccccc3c2O)cs1	none (no result: OXTR potentiator, V1R ag counter, OXTR agonist)
COC(=O)CSc1[nH]c2ccc(F)cc2c1[N+](=O)[O-]	OXTR potentiator 9.0 | OXTR pot confirm inactive
Cc1cccc(S(=O)(=O)Nc2nc3ccccc3nc2OC(C)C)c1	none (no result: TRPN1 ag, TRPML3 ag)
Cc1nnsc1C(=O)N/N=C/c1ccccc1	none
Cc1ccc(S(=O)(=O)Nc2ccc(C(=O)N3CCCC3)cc2)cc1	none (no result: TRPN1 ag, TRPML3 ag)
O=C(c1ccccc1)N1CCN(S(=O)(=O)N2CCOCC2)CC1	OXTR potentiator 14 | OXTR pot confirm inactive
Cc1[nH]c(=O)[nH]c(=O)c1S(=O)(=O)NCC12CC3CC(CC(C3)C1)C2	OXTR potentiator 11 | OXTR pot confirm inactive
COc1ccc(S(=O)(=O)Nc2ccc(S(=O)(=O)N3CCCC3)cc2)cc1	none
CCn1c(=O)c(C(=O)Nc2ccccn2)c(O)c2ccccc21	OXTR potentiator 12 | OXTR pot confirm inactive
CC(=Nc1ccc(O)cc1)c1sc2ccccc2c1O	none
COc1cc(OC)cc(C(=O)NCC(=O)N2CCN(S(=O)(=O)c3ccccc3F)CC2)c1	OXTR potentiator 14 (no result: TRPN1 ag, TRPML3 ag) | OXTR pot confirm inactive
Cc1c(C(=O)NCc2ccccn2)oc2c(Cl)cccc12	OXTR potentiator 13 (no result: TRPN1 ag, TRPML3 ag) | OXTR pot confirm inactive
Cc1ccc(CNC(=O)C2CCC(=O)N2C2CCCCC2)cc1 (stereo not given)	OXTR potentiator 10 | OXTR pot confirm inactive
O/N=C/c1ccnc(SCc2ccccc2)n1	none
COc1ccc(C(=O)CSc2cc(C)[nH]c(=O)n2)cc1	none (no result: TRPN1 ag, TRPML3 ag)
CC(C)c1cc(=O)oc2c3c4c(cc12)CCCN4CCC3	none
CCNC(=O)NC(=O)C(C)Sc1ncc(C(F)(F)F)cc1Cl (stereo not given)	none
CCOC(=O)/C(C#N)=C/N=c1ccc(C)cn1C	none
CC(C)(C)NC(=O)c1nn(Cc2ccccc2)c(=O)c2ccccc12	OXTR potentiator 15 | OXTR pot confirm inactive
COc1ccc(/C=C2/CCc3ccccc3C2=O)cc1CN1CCOCC1	none
CCc1cc2c(-c3ccccc3)cc(=O)oc2cc1OC(C)C(=O)NCC1CCC(C(=O)O)CC1 (stereo not given)	OXTR potentiator 9.8 (no result: TRPN1 ag, TRPML3 ag) | OXTR pot confirm inactive
CCOc1ccc(OCC)c(Nc2cc(C)nc3ncnn23)c1	OXTR potentiator 16 | OXTR pot confirm inactive
CNC(=O)c1c(NC(=O)c2cc(-c3cc(C)c(C)cc3O)n[nH]2)sc2c1CCCC2	OXTR potentiator 6.6 | OXTR pot confirm inactive
OCCCNC(=S)Nc1ccc(Oc2ccccc2)cc1	none
CC(NC(=O)/C(C#N)=C/c1ccc(C(=O)O)cc1)c1ccccc1 (stereo not given)	OXTR potentiator 13 (no result: TRPN1 ag, TRPML3 ag) | OXTR pot confirm inactive
COc1cc(Nc2cc(C)nc3ncnn23)cc(OC)c1	OXTR potentiator 6.4 | OXTR pot confirm inactive
CC1=NN(c2ccccc2)C(=O)/C1=C/N(C)C	none
CCOc1cc(/C=N/NC(=O)C(=O)NC2CC2)cc(Br)c1O	OXTR potentiator 16 | OXTR pot confirm inactive
Cc1cc(C)n(C(C)Sc2ccccc2)n1 (stereo not given)	OXTR potentiator 14 (no result: TRPN1 ag, TRPML3 ag) | OXTR pot confirm inactive
